Compound activity from PubChem.
Shown are actives, neighbours in structure and some others; about 2.3% of the full set was active somewhere.
TRPC6 act: activates the mouse TRPC6 cation channel; Q61143; HEK293-TRPC6 membrane potential dye fluorescence; stronger effect = higher value; B-score at 10 µM; hit rate 0.13% among 310,000; AID 2550;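 active = B-score of the integrated fluorescence ratio above library mean plus 3 SD, and starting fluorescence ratio within library mean plus 5 SD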;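 note: higher score means more depolarization so channel activation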
TRPC4 inh: TRPC4 (mouse) channel inhibition; B-score at 10 µM; AID 2247; Q9QUQ5; HEK293 TRPC4beta/mu-opioid, DAMGO-evoked Fluo4 calcium flux; stronger effect = lower value; hit rate 0.39% among 300,000;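 active = B-score over 3 SD under the library average, no early fluorescence shift, positive overall ratio signal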
Target sequence (Q9QUQ5 whole entry, looked up): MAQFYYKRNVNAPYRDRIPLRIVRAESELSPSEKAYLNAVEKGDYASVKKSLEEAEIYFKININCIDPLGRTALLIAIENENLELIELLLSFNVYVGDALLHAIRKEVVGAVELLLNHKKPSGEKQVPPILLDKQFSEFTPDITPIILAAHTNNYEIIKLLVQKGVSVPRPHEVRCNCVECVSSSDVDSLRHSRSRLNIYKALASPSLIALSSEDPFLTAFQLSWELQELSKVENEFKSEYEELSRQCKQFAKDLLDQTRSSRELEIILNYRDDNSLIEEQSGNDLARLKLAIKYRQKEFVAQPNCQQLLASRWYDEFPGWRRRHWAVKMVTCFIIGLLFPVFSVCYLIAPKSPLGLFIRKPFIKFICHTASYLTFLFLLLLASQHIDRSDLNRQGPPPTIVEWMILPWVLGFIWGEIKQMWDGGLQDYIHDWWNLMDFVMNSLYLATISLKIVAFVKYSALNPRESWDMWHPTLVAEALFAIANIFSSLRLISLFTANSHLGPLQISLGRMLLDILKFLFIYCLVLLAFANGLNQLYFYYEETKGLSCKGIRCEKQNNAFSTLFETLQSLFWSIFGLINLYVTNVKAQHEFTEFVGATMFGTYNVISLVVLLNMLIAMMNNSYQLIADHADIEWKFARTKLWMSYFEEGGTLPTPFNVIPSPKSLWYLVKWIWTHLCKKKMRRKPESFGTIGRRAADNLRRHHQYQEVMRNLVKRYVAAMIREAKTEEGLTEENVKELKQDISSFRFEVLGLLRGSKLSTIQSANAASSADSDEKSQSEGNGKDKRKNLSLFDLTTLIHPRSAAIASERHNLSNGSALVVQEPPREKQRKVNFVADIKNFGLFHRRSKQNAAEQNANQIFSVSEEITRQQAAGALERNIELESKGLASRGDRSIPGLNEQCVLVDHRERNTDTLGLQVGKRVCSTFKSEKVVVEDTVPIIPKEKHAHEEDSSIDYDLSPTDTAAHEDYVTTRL
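test system = HEK293 cells with stable TRPC4beta plus mu-opioid receptor expression | detection = Fluo4 Ca2+ flux fluorescence | read-out = integrated fluorescence ratio relative to baseline, converted to per-well B score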
TRPC4 agonist: opens the mouse TRPC4 cation channel; Q9QUQ5; B-score at 10 µM; hit rate 0.49% among 310,000; HEK293 TRPC4beta/mu-opioid, Fluo4 calcium fluorescence; stronger effect = higher value;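 active = B-score above 5 SD of library B-scores, and initial fluorescence ratio not above library mean plus 5 SD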;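 note: positive B-score marks a calcium rise read as TRPC4 activation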
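Assay system: HEK293 cells stably co-expressing mouse TRPC4beta and mu-opioid receptor / Timing: Fluo4 dye loading 45 min at room temperature, 110 s recording / Signal: Fluo4 calcium-sensitive dye fluorescence, kinetic, 1 Hz baseline / Read-out: integrated baseline-normalised fluorescence ratio, converted to per-well B score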
TRPC4 PAM: allosteric potentiators of mouse TRPC4 channel; Q9QUQ5; B-score at 10 µM; HEK293 TRPC4beta/mu-opioid, DAMGO EC20, Fluo-4 Ca2+ flux; stronger effect = higher value; hit rate 0.42% among 310,000; AID 2227;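 active = B-score of calcium response area above 5 SD of library B-scores, with initial fluorescence ratio within 5 SD of library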
TRPC6 inh: blocks the mouse TRPC6 cation channel; HEK293-TRPC6, membrane potential dye, ACh-evoked depolarization; stronger effect = lower value; B-score at 10 µM; hit rate 1.1% among 310,000; AID 2553;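 active = B-score under library mean minus 3 SD, initial fluorescence not abnormally high, positive integrated signal ratio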;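 note: B-score derived from integrated fluorescence ratio over the kinetic read; more negative B-score means stronger inhibition of depolarization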
Numbers stand for hits; – = inactive.

SMILES	TRPC6 act	TRPC4 inh	TRPC4 agonist	TRPC4 PAM	TRPC6 inh
COc1cc(C(O)c2nc3ccccc3s2)cc(OC)c1OC (stereo not given)	–	–	–	–	–
CC1CN(C(=O)c2ccc(-c3ccccc3Cl)o2)CC(C)O1 (stereo not given)	–	–	–	–	–
Cc1ccccc1-n1ncc2c1CC(C)(C)CC2NC(=O)c1cn[nH]c1C (stereo not given)	–	–	–	–	–
CCn1cc(CN2CCCC(C(=O)Nc3ccc(-c4nc5ccccc5[nH]4)cc3)C2)c(C)n1 (stereo not given)	–	–	206	–	–
COc1ccc(C(CNC(=O)c2cccc(NS(=O)(=O)c3ccccc3)c2)N(C)C)cc1 (stereo not given)	–	-6	53	–	–
Fc1ccc(-n2cc(CNCCc3cccnc3)c(-c3ccccc3Cl)n2)cc1	–	–	124	–	–
COc1ccccc1C(=O)OC1CCCN(C)C1 (stereo not given)	–	–	–	10	–
COc1ccccc1NC(=O)C(C)OC(=O)C1CCC(C(C)(C)C)CC1 (stereo not given)	–	–	–	–	–
C[N+]1(C)CCC(=C2c3ccccc3CC(=O)c3sccc32)CC1	–	–	–	–	-6.38
CC(=O)Nc1cccc(Oc2ncnc3scc(-c4ccc(C)cc4)c23)c1	–	–	–	–	–
COc1ccccc1/C=C/CN1CCCC(CCC(=O)NCc2ccccc2F)C1 (stereo not given)	–	-6	113	–	–
Cc1cc(C(C)(C)C)cc(S(=O)(=O)Nc2cccc(C(=O)O)c2)c1C	–	–	–	16	–
Cc1ccc(S(=O)(=O)Nc2cccc(C(=O)NC3CCN(Cc4ccccc4)CC3)c2)cc1F	–	–	–	–	–
Cc1cccc(Cn2c(C(=O)OC(C)C)cc3c2ccn3C)c1	–	–	–	–	–
CC(=O)c1ccc(N2CCN(C(=O)CCS(=O)(=O)c3ccc4c(c3)NC(=O)CS4)CC2)cc1	–	–	–	17	–
O=C(COC(=O)c1cc2c(s1)CCCCC2)NC1CCS(=O)(=O)C1 (stereo not given)	–	–	–	88	–
CCOC(=O)CSc1nc2c(sc(=S)n2-c2ccccc2OC)c(=O)n1Cc1ccco1	–	-5	–	–	-5.7
O=C(c1cccs1)N1CCN(c2ncc(Br)cn2)CC1	–	–	175	–	–
c1ccc(Nc2nc(N3CCOCC3)nc(N3CCOCC3)n2)cc1	–	–	–	–	–
CC1(C)COCN1S(=O)(=O)c1ccc(C(=O)Nc2nnc(-c3ccc(Cl)s3)o2)cc1	–	-5	111	–	–
O=C(NC(=S)NNC(=O)[C@H]1C[C@@H]1c1ccccc1)c1cccc(F)c1	–	–	211	–	–
CS(=O)(=O)Nc1ccc2c(c1)C(=O)OC2	–	–	–	–	–
CN(C)C(CNC(=O)c1cc2ccccc2oc1=O)c1ccccc1 (stereo not given)	–	-6	87	–	–
CC1CCCN(CCCNC(=O)c2coc3nc4ccccc4nc23)C1 (stereo not given)	–	–	–	–	–
COc1cc(/C=C(/C#N)C(=O)Nc2ccc(C)cc2)ccc1Oc1nc(Cl)ncc1F	–	–	–	–	–
SMILES	TRPC6 act	TRPC4 inh	TRPC4 agonist	TRPC4 PAM	TRPC6 inh
Cn1cc(/C=C(\NC(=O)c2ccccc2)C(=O)N2CCOCC2)c2ccccc21	–	–	–	–	–
O=C(CCc1c[nH]c2ccccc12)N1CCN(c2ccc(O)cc2)CC1	–	–	–	–	–
COc1cc(CN2CCCC(C(=O)c3ccc4c5c(cccc35)CC4)C2)cc(OC)c1O (stereo not given)	–	–	44	–	–
C=CCN1CCN(C(c2cccc(OC)c2OC)c2nnnn2CCC(C)C)CC1 (stereo not given)	–	-7	–	–	–
N#Cc1c2n(c(=S)n(-c3ccccn3)c1=O)CCCCC2	–	–	–	–	–
Cc1cccc(C(=O)NNC(=S)NC(=O)c2ccccc2)c1	–	–	173	–	–
COc1ccc(CC(=O)NCC(c2ccc(OC)cc2)N(C)C)cc1 (stereo not given)	–	–	216	–	–
Cc1nn(C)c(C)c1Sc1ccc(Br)cc1	–	-6	–	–	–
Cn1c(-c2ccccc2)cnc1NCc1ccccc1	–	-6	–	–	–
CCOC(=O)N1CCC(N2Cc3cccc(C(=O)Nc4ccc(OCC)cc4)c3C2=O)CC1	–	–	–	–	–
CN(CCCNC(=O)CCCOc1cc(=O)n(C)c2ccccc12)Cc1ccccc1	–	–	–	19	–
COc1ccc(C(=O)NNC(=O)c2ccc(C(C)(C)C)cc2)cc1	–	–	–	–	–
CN(C(=O)COC(=O)CCC1CCCCC1)c1c(N)n(Cc2ccccc2)c(=O)[nH]c1=O	–	–	–	–	–
O=C(O)Cc1cn(-c2ccccc2)nc1-c1ccccc1	–	–	–	–	–
CCn1c(SCC(=O)Nc2ccc(N3CCOCC3)cc2)nnc1-c1ccco1	–	–	–	–	–
COc1ccc(/C=C(\C#N)C(=O)OCC(=O)Nc2ccc(C(C)(C)C)cc2)cc1	–	–	–	–	–
CC1(C)Cc2nc(NC3CCCCC3)c(C#N)cc2CO1	–	–	–	–	–
CC(O)(C#CCN1CCCCCC1)c1ccccc1 (stereo not given)	–	–	–	–	–
CCC(c1nnnn1CCc1ccccc1)N(Cc1ccco1)Cc1cc2cccc(C)c2[nH]c1=O (stereo not given)	–	–	–	11	–
CCCOC(=O)c1cc(NC(=O)/C=C/c2ccccc2)ccc1O	–	–	–	–	–
Cc1ccc2cc(CN(CCN3CCOCC3)Cc3nnnn3Cc3ccco3)c(=O)[nH]c2c1C	–	–	–	–	–
COC(=O)CSc1nnc2n(-c3ccc(OC)cc3)c(=O)c3c4c(sc3n12)CCCCC4	–	-7	–	–	–
COCCNC(=S)N1CCOCC1	–	–	–	–	–
O=C(c1ccccc1)N1CCN(Cc2cccc(Oc3ccccc3)c2)CC1	17	–	–	–	-11
O=C(O)CC(c1cccc2ccccc12)N1Cc2ccccc2C1=O (stereo not given)	–	–	–	34	–
SMILES	TRPC6 act	TRPC4 inh	TRPC4 agonist	TRPC4 PAM	TRPC6 inh
N=c1n(Cc2ccccc2)c2ccccc2n1CC(O)COc1ccc(Cl)cc1Cl (stereo not given)	–	–	–	12	–
COc1cccc(NC(=O)CCC2CCN(C(=O)c3ccc(C(C)=O)s3)CC2)c1	–	–	–	–	–
CN(C)CCCN(C(=O)c1ccc(S(=O)(=O)N2CCCC2)cc1)c1nc2c(F)cc(F)cc2s1	–	-9	–	–	–
O=C(OC1C2CCC1C1CN(CCc3ccccc3)CC12)c1ccccc1 (stereo not given)	–	-6	–	–	–
O=C(Nc1ccccc1-c1nnc(SCc2ccccc2Cl)o1)c1ccccc1	–	–	–	–	–
COc1ccc(NC(=O)Cn2nnc(-c3ccccc3NS(=O)(=O)c3ccccc3)n2)cc1	–	–	–	–	–
O=C(Cn1ncc2c(=O)oc3ccccc3c21)NC1CC1	–	–	–	–	–
